# Published values pooled from the literature.
# Protocols differ between the studies behind these lines.
SMILES,target or system,read-out,method,strain,concentration,measurement,value
COc1ccc(-c2ccc(-c3ccc(C(=N)N)nc3)s2)cc1Cl,U-251,cell growth or viability,SRB,,,GI50,1820 nM
CO/N=C1\CN(c2nc3c(cc2F)c(=O)c(C(=O)O)cn3C2CC2)CC1CN (stereo not drawn),Moraxella catarrhalis,microbial growth,,,,MIC,2 µg/mL
COc1cccc(NC(=O)CN2C(=O)/C(=C/c3ccco3)SC2=S)c1,A549,cell growth or viability,MTT,,10 µM,inhibition,13.7%
O=C(Nc1ccccc1-c1ccc(F)c(F)c1)c1nccnc1C(F)(F)F,Colletotrichum gloeosporioides,microbial growth,,,,EC50,> 100 µg/mL
O=C(CN1C(=O)/C(=C/c2cccs2)SC1=S)Nc1ccccc1,A549,cell growth or viability,MTT,,10 µM,inhibition,23.5%
Cc1ccc(Cl)cc1NC(=O)Cc1c[nH]c2ccccc12,,ABTS scavenging,,,,IC50,1280 nM
CC1(C)S[C@@H]2[C@H](NC(=O)[C@H](N)c3ccccc3)C(=O)N2[C@H]1C(=O)O,Moraxella catarrhalis,microbial growth,broth dilution,ATCC25238,,MIC,< 0.25 µg/mL
O=C(Cc1c[nH]c2ccccc12)Nc1cccc(Br)c1,,ABTS scavenging,,,,IC50,1140 nM
O=C(CN1C(=O)/C(=C/c2ccccc2Cl)SC1=S)Nc1ccccc1,PC-3,cell growth or viability,MTT,,10 µM,inhibition,22.6%
O=C(Cc1c[nH]c2ccccc12)Nc1ccc(I)cc1,,ABTS scavenging,,,,IC50,660 nM
O=C(CN1C(=O)/C(=C/c2ccc[nH]2)SC1=S)Nc1ccccc1,A549,cell growth or viability,MTT,,10 µM,inhibition,21.4%
COc1cc(Nc2nccc(-c3cnn4nc(OC)ccc34)n2)cc(C(F)(F)F)c1,NCI-H2286,cell growth or viability,ATP luminescence,,,IC50,160 nM
